Most compounds without a hit are left out; they make up all but 5.8% or so of the library.
Pf Dd2 inh = P. falciparum Dd2 growth inhibition; 2.3% of 94,000 active; activity change, % at 10 µM; SYBR Green, 72 h; active compounds read low; in the data active means activity change below about -80%
T cruzi growth = T. cruzi proliferation inhibition. T. cruzi beta-gal in NIH3T3, GalScreen luminescence, 90 h. inhibition, % at 8.34 µM. 5.9% of 77,000 active;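 active means mean inhibition above about 93%, with at least 55% of replicates each passing it, limit read from the data, passing the limit was not always enough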
IDH1 R132H inh = blocks human IDH1 R132H reductase activity. inhibition, % at 10 µM. AID 624101. O75874. 0.18% of 70,000 active. diaphorase/resazurin fluorescence, 60 min; in the data active means inhibition above about 34%
Target sequence (O75874 whole entry R132H): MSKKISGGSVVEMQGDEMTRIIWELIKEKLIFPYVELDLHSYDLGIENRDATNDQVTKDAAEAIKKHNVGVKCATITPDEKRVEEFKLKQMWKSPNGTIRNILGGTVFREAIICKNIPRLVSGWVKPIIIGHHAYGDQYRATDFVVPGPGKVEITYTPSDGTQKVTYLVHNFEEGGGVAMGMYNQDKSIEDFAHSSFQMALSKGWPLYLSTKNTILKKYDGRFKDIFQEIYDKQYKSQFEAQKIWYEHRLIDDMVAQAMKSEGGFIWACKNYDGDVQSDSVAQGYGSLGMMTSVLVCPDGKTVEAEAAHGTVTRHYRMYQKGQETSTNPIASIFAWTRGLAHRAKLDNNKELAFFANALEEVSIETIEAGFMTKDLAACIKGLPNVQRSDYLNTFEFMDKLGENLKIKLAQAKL
KDM4C inh = KDM4C (human) demethylase inhibition. Q9H3R0. inhibition, % at 12.5 µM. AID 720574. 0.15% of 96,000 active. GST-KDM4C 2-372, H3K9me3 peptide, LANCE TR-FRET;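 active means mean replicate inhibition above about 25%, with at least 55% of replicates also reaching it, limit read from the data, passing the limit was not always enough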
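Material: GST-tagged GASC-1 (JMJD2C) catalytic fragment, aa 2-372. Input: enzyme final amount 10 nM. Medium: HEPES buffer, pH 7.5, plus ascorbate. Reagent: H3K9me3 peptide substrate, Fe(II), 2-oxoglutarate. Doses: single dose. Times: reaction 30 min RT, detection step 1 h RT. Measured by: LANCE TR-FRET. Evaluation: Fall in 671/618 emission ratio as inhibition.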
Hits are given with their value.

Results for CC(C)(O)C#Cc1ccc([C@H]2[C@H]3CN(Cc4ccccc4F)CCCCN3[C@H]2CO)cc1 ?
Pf Dd2 inh: inactive; T cruzi growth: inactive; KDM4C inh: inactive

Results for CO[C@@H]1CN(C)C(=O)c2cc(NC(=O)Nc3cccc(Cl)c3)ccc2OC[C@@H](C)NC[C@@H]1C ?
Pf Dd2 inh: -85; T cruzi growth: inactive; IDH1 R132H inh: inactive; KDM4C inh: inactive

Results for CCCN(C)C[C@H]1OCCCC[C@@H](C)Oc2ccc(NS(=O)(=O)c3c(C)noc3C)cc2C(=O)N([C@@H](C)CO)C[C@H]1C ?
Pf Dd2 inh: -85; IDH1 R132H inh: inactive; KDM4C inh: inactive

Results for C[C@@H]1CN([C@@H](C)CO)S(=O)(=O)c2ccc(-c3ccc(F)cc3)cc2O[C@H]1CN(C)CC1CC1 ?
Pf Dd2 inh: inactive; IDH1 R132H inh: inactive

How did COC(=O)c1ccc(C)c(NC(=O)CN(c2ccc(Cl)c(Cl)c2)S(C)(=O)=O)c1 do in these assays?
IDH1 R132H inh: inactive

How did C[C@H]1CN([C@@H](C)CO)C(=O)Cc2cc(NC(=O)Nc3ccccc3)ccc2O[C@@H]1CN(C)Cc1ccc(C(=O)Nc2ccccc2N)cc1 do in these assays?
KDM4C inh: inactive

How did C[C@H]1CN([C@@H](C)CO)C(=O)c2ccccc2-c2ccccc2CO[C@H]1CN(C)Cc1ccc(C(F)(F)F)cc1 do in these assays?
Pf Dd2 inh: -92; KDM4C inh: inactive

How did N=c1c2cnn(-c3ccccc3)c2ncn1/N=C/c1ccc(Cl)cc1 do in these assays?
IDH1 R132H inh: inactive

What do the screens show for `C[C@@H]1CN([C@@H](C)CO)C(=O)c2ccccc2-c2ccccc2CO[C@H]1CN(C)Cc1ccccc1C(F)(F)F`?
Pf Dd2 inh: -90; KDM4C inh: inactive

Results for COc1ccccc1NC(=O)CSc1nnc(-c2ccc(Cl)cc2)o1 ?
IDH1 R132H inh: inactive

What do the screens show for `C[C@H](CO)N1C[C@H](C)[C@@H](CN(C)Cc2cccc(C(=O)Nc3ccccc3N)c2)OCc2ccccc2-c2c(n(C)c3ccccc23)C1=O`?
Pf Dd2 inh: -91; KDM4C inh: inactive

Results for CC(C)NC(=O)N1[C@H](C#N)[C@@H](c2ccc(C#CC3CCCCC3)cc2)[C@H]1CO ?
Pf Dd2 inh: inactive; T cruzi growth: inactive; KDM4C inh: inactive

How did C[C@@H]1CCCCO[C@H](CN(C)S(=O)(=O)c2ccc(F)cc2)[C@@H](C)CN([C@@H](C)CO)C(=O)c2cc(NC(=O)c3ccccc3)ccc2O1 do in these assays?
Pf Dd2 inh: -84.2; IDH1 R132H inh: inactive; KDM4C inh: inactive

What do the screens show for `CC(C)C#Cc1ccc([C@@H]2[C@@H](CO)N(C(=O)c3ccccn3)[C@H]2C#N)cc1`?
Pf Dd2 inh: inactive; T cruzi growth: inactive; KDM4C inh: inactive

How did C[C@@H]1CCCCO[C@H](CN(C)S(=O)(=O)c2ccc(Cl)cc2)[C@@H](C)CN([C@@H](C)CO)C(=O)c2cc(NC(=O)c3ccccc3)ccc2O1 do in these assays?
Pf Dd2 inh: -82.6; T cruzi growth: inactive; IDH1 R132H inh: inactive; KDM4C inh: inactive

Results for Oc1ccccc1C1=Nc2ccccc2N=C(c2ccc(Cl)cc2)C1 ?
IDH1 R132H inh: inactive

Results for Cc1ccc(-c2nc3ccccc3s2)cc1NC(=O)COc1ccccc1Cl ?
IDH1 R132H inh: inactive

Results for O=C(C[C@H]1C[C@H]2c3cc(NC(=O)Nc4ccc(C(F)(F)F)cc4)ccc3O[C@H]2[C@@H](CO)O1)NCc1ccc(Cl)cc1 ?
Pf Dd2 inh: inactive; T cruzi growth: inactive; IDH1 R132H inh: inactive; KDM4C inh: inactive

How did C[C@@H](O)C#Cc1ccc([C@@H]2[C@@H](CO)N3CCCCN(C(=O)c4cccc(F)c4)C[C@@H]23)cc1 do in these assays?
Pf Dd2 inh: inactive; T cruzi growth: inactive; KDM4C inh: inactive

How did O=c1cc(-c2ccc(O)c(O)c2)c2c(O[C@@H]3O[C@H](CO)[C@@H](O)[C@H](O)[C@H]3O)cc(O)cc2o1 do in these assays?
IDH1 R132H inh: inactive

What do the screens show for `COc1ccc2c3c(n(C)c2c1)[C@H](CO)N(Cc1cccnc1)CC31CN(C(=O)NC(C)C)C1`?
Pf Dd2 inh: -88; KDM4C inh: inactive

Results for C[C@@H]1CCCCO[C@H](CN(C)C(=O)Nc2ccc(F)cc2)[C@H](C)CN([C@H](C)CO)C(=O)c2cc(NS(=O)(=O)c3cccs3)ccc2O1 ?
Pf Dd2 inh: -86.4; T cruzi growth: inactive; KDM4C inh: inactive

What do the screens show for `C/C=C/c1ccc2c(c1)O[C@H](CN(C)Cc1ccc(C(=O)O)cc1)[C@@H](C)CN([C@H](C)CO)S2(=O)=O`?
Pf Dd2 inh: -86; IDH1 R132H inh: inactive; KDM4C inh: inactive

How did COc1ccc(-c2ccccc2[C@H]2[C@@H](C#N)N(C(=O)C3CCCC3)[C@@H]2CO)cc1 do in these assays?
Pf Dd2 inh: -98; KDM4C inh: inactive

What do the screens show for `COc1cc(NC(=O)COc2cccc(C)c2C)ccc1-c1cc2ccccc2oc1=O`?
IDH1 R132H inh: inactive

How did Cc1ccc(OCC(O)CNc2ccc(Br)c(C(F)(F)F)c2)cc1C (stereo not given) do in these assays?
IDH1 R132H inh: inactive

What do the screens show for `CC(=O)N(C)C[C@@H]1Oc2cc(Br)ccc2S(=O)(=O)N([C@@H](C)CO)C[C@@H]1C`?
Pf Dd2 inh: inactive; T cruzi growth: inactive; IDH1 R132H inh: inactive; KDM4C inh: 42

How did C[C@@H]1CCCCO[C@@H](CN(C)Cc2ccc(Cl)c(Cl)c2)[C@H](C)CN([C@H](C)CO)C(=O)c2cc(NS(=O)(=O)c3ccc(F)cc3)ccc2O1 do in these assays?
Pf Dd2 inh: -84; T cruzi growth: inactive; KDM4C inh: inactive

Results for COc1ccc(C#Cc2ccc3c(c2)O[C@@H](CN(C)C(=O)Nc2cccc(OC)c2)[C@H](C)CN([C@@H](C)CO)S3(=O)=O)cc1 ?
Pf Dd2 inh: -88; T cruzi growth: inactive

What do the screens show for `O=C(C1CCCC1)N1CC(=O)N2[C@@H](CO)[C@H](c3ccc(C#CCc4ccccc4)cc3)[C@@H]2C1`?
Pf Dd2 inh: -93; KDM4C inh: inactive

How did Cc1ccc(S(=O)(=O)N(C)C[C@@H]2OCCCC[C@@H](C)Oc3ccc(NC(=O)Nc4cccc5ccccc45)cc3C(=O)N([C@@H](C)CO)C[C@@H]2C)cc1 do in these assays?
Pf Dd2 inh: -82; KDM4C inh: inactive

How did COc1ccc2c3c(n(C)c2c1)[C@@H](CO)N(C(C)=O)CC31CCN(C(=O)Nc2ccc(F)cc2)CC1 do in these assays?
Pf Dd2 inh: -83; KDM4C inh: inactive

Results for O=C(CSc1nnc2sc3ccccc3n12)Nc1c(Cl)cccc1Cl ?
IDH1 R132H inh: inactive

What do the screens show for `CC(C)NC(=O)Nc1cccc2c1O[C@@H](CN(C)CC1CCCCC1)[C@H](C)CN([C@@H](C)CO)C2=O`?
Pf Dd2 inh: -81; IDH1 R132H inh: inactive; KDM4C inh: inactive

How did Cc1cc(C)c(C#N)c(SCC(O)CSc2ccc(Cl)cc2)n1 (stereo not given) do in these assays?
IDH1 R132H inh: inactive

Screening data (PubChem)
